Assay outcomes from PubChem.
KCNQ1 inh: human KCNQ1 channel inhibition | P51787 | CHO-K1 KCNQ1, FluxOR thallium flux fluorescence; hits give high values | 310,000 tested, 1.3% active | B-score at 10 µM | AID 2642;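 active = compounds whose thallium flux B-score, printed positive for inhibition, exceeds three library SD while starting fluorescence stays within three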;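 note: channel opened by potassium depolarization with thallium stimulus after 20 min compound exposure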
KCC2 mod: modulates chloride dependent transport by human KCC2; Q9H2X9; KCC2 cells, thallium flux FluoZin-2 fluorescence; B-score of Tl+ flux slope (higher = more flux/activation; lower = inhibition) at 10 µM; 190,000 tested, 2.2% active; AID 1456;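 active = thallium flux slope and its plate-corrected score both differing from the plate sample mean at a set confidence after two filtering rounds, in either direction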;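 note: slope of fluorescence scaled to starting intensity during 10 to 20 s after thallium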
KCNQ1 act: potentiates or activates the human KCNQ1 potassium channel. P51787. CHO-K1 KCNQ1, thallium flux FluxOR fluorescence; hits give high values. B-score at 10 µM. 310,000 tested, 0.35% active. AID 2648;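 active = fluorescence ratio B-score, a plate-corrected score, at least three library SD, with initial intensity B-score within 5 SD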
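Schedule – 37 °C overnight plating, 90-min dark dye load, 20-min compound pretreatment · System – stable KCNQ1 CHO-K1 line · Probe or stimulus – thallium- and potassium-containing depolarizing buffer · Measured by – kinetic FluxOR fluorescence, 10 s baseline plus 110 s post-stimulus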
KCNK9 block: blocks the human KCNK9 two-pore domain potassium channel; Q9NPC2; HEK293 KCNK9, FluxOR thallium flux fluorescence; hits give low values; B-score at 10 µM; 310,000 tested, 1.2% active;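 active = ratio B-score over 3 SD below the library mean, with starting fluorescence within 5 SD of its mean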;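 note: negative B-score means less thallium flux so channel inhibition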
KCNK3 inh: human KCNK3 channel inhibition, primary screen; O14649; CHO-KCNK3 thallium flux, FluxOR fluorescence; hits give low values; B-score at 10 µM; 340,000 tested, 0.84% active;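 active = B-score under library mean minus 4 SD, starting fluorescence ratio at most library mean plus 5 SD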;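 note: more negative B-score means stronger inhibition of thallium flux through KCNK3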
hERG protect: compounds protecting human hERG from proarrhythmic drug block. Q12809. CHO-hERG, FluxOR thallium flux, dofetilide IC70 present. activation (rescue from dofetilide block), less the hit threshold, % at 10 µM. 310,000 tested, 0.51% active. AID 1511;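 active = activation above the mean of controls blocked by dofetilide plus 5 SD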;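 note: thallium influx through hERG after potassium depolarization seen as dye fluorescence rise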
Target sequence (Q12809 whole entry, looked up): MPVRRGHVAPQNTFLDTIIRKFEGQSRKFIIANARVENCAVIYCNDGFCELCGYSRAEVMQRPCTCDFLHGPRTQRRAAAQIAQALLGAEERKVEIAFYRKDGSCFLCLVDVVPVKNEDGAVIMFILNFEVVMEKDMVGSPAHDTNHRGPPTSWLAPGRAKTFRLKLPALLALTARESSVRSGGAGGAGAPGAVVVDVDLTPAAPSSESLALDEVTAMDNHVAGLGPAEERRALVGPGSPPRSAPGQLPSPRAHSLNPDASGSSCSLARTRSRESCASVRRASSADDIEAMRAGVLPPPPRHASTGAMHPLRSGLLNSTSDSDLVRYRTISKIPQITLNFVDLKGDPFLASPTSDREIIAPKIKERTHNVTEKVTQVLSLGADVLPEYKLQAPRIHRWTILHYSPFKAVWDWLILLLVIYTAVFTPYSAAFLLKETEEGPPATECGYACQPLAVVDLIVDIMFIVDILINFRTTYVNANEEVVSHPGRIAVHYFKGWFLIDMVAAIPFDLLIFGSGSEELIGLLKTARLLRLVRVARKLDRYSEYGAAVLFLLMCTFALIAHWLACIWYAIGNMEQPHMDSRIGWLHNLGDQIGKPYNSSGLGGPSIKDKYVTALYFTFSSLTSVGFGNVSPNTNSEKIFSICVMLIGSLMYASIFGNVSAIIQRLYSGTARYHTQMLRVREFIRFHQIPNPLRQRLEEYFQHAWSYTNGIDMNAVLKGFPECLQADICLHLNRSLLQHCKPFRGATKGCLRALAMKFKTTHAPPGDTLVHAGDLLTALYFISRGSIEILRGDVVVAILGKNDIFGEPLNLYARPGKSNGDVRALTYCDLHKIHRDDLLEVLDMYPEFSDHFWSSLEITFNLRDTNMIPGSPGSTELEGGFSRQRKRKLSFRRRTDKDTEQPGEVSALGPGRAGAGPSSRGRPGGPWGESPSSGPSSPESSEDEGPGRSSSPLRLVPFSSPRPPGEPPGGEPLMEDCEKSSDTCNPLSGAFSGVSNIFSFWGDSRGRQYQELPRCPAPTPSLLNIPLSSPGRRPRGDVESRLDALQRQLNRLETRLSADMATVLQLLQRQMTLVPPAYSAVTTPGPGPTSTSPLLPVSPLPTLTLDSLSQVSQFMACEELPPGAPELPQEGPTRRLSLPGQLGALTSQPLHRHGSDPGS
KCNK9 inh conf: confirmation of human KCNK9 potassium channel inhibitors | shares compounds with KCNK9 block | HEK293 KCNK9 cells, FluxOR thallium flux fluorescence | inhibition, % at 10 µM | 4,900 tested, 43% active;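 active = thallium signal inhibited by more than 5 SD of the compound-free buffer control wells, on both duplicate plates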;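 note: 0% = assay buffer control wells without compound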
Kir21 sel: selectivity of KCNK9 modulators against mouse Kir2.1. AID 492993. 4,900 tested, 4% active. inhibition, % at 10 µM. shares compounds with KCNK9 block. Kir2.1 cells, FluxOR thallium flux fluorescence;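 active = thallium signal drop more than 5 SD beyond the mean of the no-compound control wells, seen in both duplicate plates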;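 note: signal is fluorescence rise after thallium addition divided by baseline fluorescence; plate controls were assay buffer only for no effect and full block by chlorpromazine control for full effect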
KCNK9 uninduced: second counter-screen for KCNK9 modulators: effect in non-induced cells | shares compounds with KCNK9 block | non-induced KCNK9-HEK293, FluxOR thallium flux | inhibition, % at 10 µM | 4,900 tested, 40% active | AID 492997;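 active = thallium signal drop beyond 5 SD of the untreated control mean, on both duplicate plates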;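 note: plate controls were buffer only IC0 wells for no effect and SID17386958 at its maximal inhibitory level for full effect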
* marks the source's active call; other numbers are inactive results; i = inactive; . = no result given; ! = a repeat was not active. A selection: hits, their analogues and other compounds. The true share with any hit is near 4.1%.

SMILES	KCNQ1 inh	KCC2 mod	KCNQ1 act	KCNK9 block	KCNK3 inh	hERG protect	KCNK9 inh conf	Kir21 sel	KCNK9 uninduced
Cc1ccsc1/C=N/NC(=O)c1ccc2c(c1)OCCO2	i	0.545	i	i	i	-12.4	.	.	.
CC1=NNC(=O)/C1=C\c1cn(-c2ccccc2)nc1-c1ccc(Cl)cc1	i	0.239	i	i	i	-7.6	i	i	i
CC(=O)c1sc(NC(=O)Cc2c(F)cccc2Cl)nc1C	i	.	i	i	i	-3.1	.	.	.
CCCCC(=O)Nc1ccccc1N1CCOCC1	i	2.5	i	i	i	-9.4	.	.	.
Oc1c(Br)cc(Br)cc1CNc1ccc(F)cc1	i	.	i	i	i	-4.9	.	.	.
CCCCC(CC)C(=O)Nc1cccc(SC)c1 (stereo not drawn)	i	.	i	-9.36*	i	-12.5	30.5%*	i	i
O=C(COC(=O)Cn1cnc2ccccc2c1=O)Nc1ccccc1OC(F)F	.	.	.	.	i	.	.	.	.
CCOC(=O)c1cc(NC(=O)COC)ccc1O	i	.	i	i	.	-8.2	.	.	.
O=C(O)c1cccc(NC(=O)c2ccccc2)c1	.	.	.	.	i	.	.	.	.
CCOC(=O)c1c(C)[nH]c(N=Nc2cccc(OC)c2)c1C	i	1.03	i	-11.6*	i	-19.4	62.0%*	i	i
CCN(CC)c1ccc(/C=N/N2CCN(Cc3ccccc3Cl)CC2)cc1	6*	.	i	i	i	-8.8	i	i	i
COc1ccc(OC)c(NC(=O)CSc2nncc3ccc(OC)c(OC)c23)c1	i	-1.58	i	i	i	-2.8	.	.	.
COc1ccccc1C(=O)/C=C/c1ccc(N2CCCCC2)c([N+](=O)[O-])c1	i	-0.247	i	-9.96*	i	-3.7	50.0%*	i	31.0%*
O=C(c1cc2cc(F)ccc2[nH]1)N1CCC(Cc2ccccc2)CC1	i	.	i	i	i	-0.5	.	.	.
Cc1occc1C(=O)Nc1cccc(C(F)(F)F)c1	i	-0.742	i	-9.32*	i	-13.9	48.0%*	i	24.5%*
O=C(COC(=O)c1cnccn1)NC1CCCc2ccccc21 (stereo not drawn)	.	.	.	.	i	.	.	.	.
CN1c2ccccc2-c2nc3ccccc3n2C1c1cccs1 (stereo not drawn)	i	-0.435	i	-8.58*	i	-14.0	37.5%*	i	41.5%*
COc1ccc(C)cc1N(C(=O)c1ccccc1F)c1nc2ccccc2s1	i	-0.102	i	-9.73*	i	-13.0	45.5%*	i	36.0%*
Fc1cccc(-c2cc3nc4c(c(NCc5ccco5)n3n2)CCCC4)c1	i	-0.626	i	-10.1*	i	-14.1	37.0%*	i	31.5%*
Cc1ccc(-c2nn(-c3ccccc3)cc2CO)cc1	i	.	i	i	i	-14.7	.	.	.
C[C@H](CO)N1C[C@H](C)[C@@H](CN(C)S(=O)(=O)c2cccs2)Oc2c(NC(=O)C3CC3)cccc2C1=O	.	.	.	.	i	.	.	.	.
CCCCn1c(SCC(=O)c2ccccc2)nc2ccsc2c1=O	i	-1.29	i	-15.8*	i	-7.4	30.0%*	i	28.0%*
O=C(N/N=C/C1CC=CCC1)c1ccc(O)cc1O (stereo not drawn)	i	0.185	i	i	i	-5.2	.	.	.
CSc1ccc(C(=O)C2CCCN(C(=O)CN3CCOC3=O)C2)cc1 (stereo not drawn)	i	.	i	i	i	-3.9	.	.	.
COc1cccc(C2CC(=O)N3CN(c4cccc(Cl)c4C)CSC3=C2C#N)c1OC (stereo not drawn)	i	.	i	i	i	-12.3	i	i	i
SMILES	KCNQ1 inh	KCC2 mod	KCNQ1 act	KCNK9 block	KCNK3 inh	hERG protect	KCNK9 inh conf	Kir21 sel	KCNK9 uninduced
Cc1ccc(CSc2nnc(SCC(=O)N/N=C/C=C/c3ccccc3[N+](=O)[O-])s2)cc1	i	-0.724	i	-14.7*	i	-7.4	64.5%*	i	30.5%*
CC(=O)Nc1ccc(NC(=O)COC(=O)c2ccc(S(=O)(=O)N(C)c3ccccc3)cc2)cc1	.	.	.	.	i	.	.	.	.
NC(=O)c1ccccc1N/C=C/C(=O)c1ccccc1	i	-0.206	i	i	i	-16.8	.	.	.
O=C(CN1CCc2cc3c(cc2C1)OCCCO3)Nc1cccc(Br)c1	i	.	i	i	i	-10.6	i	i	i
CC1=NOC(=O)/C1=C\c1ccc(-c2cc(Cl)ccc2Cl)o1	i	0.815	i	i	i	-2.9	i	i	i
Cc1sc2ncnc(N3CCC(C(=O)Nc4ccc(Cl)cc4Cl)CC3)c2c1C	i	.	i	i	i	-13.7	.	.	.
COc1ccccc1-c1nnc(SC/C(O)=C(\C#N)c2nc3ccccc3[nH]2)n1C1CCCCC1	i	-1.38	i	-12*	i	-3.6	72.5%*	i	i
O=C1/C(=C/c2cccc(F)c2)SC(=S)N1NS(=O)(=O)c1ccccc1	i	.	i	i	i	-2.0	i	i	i
COc1ccc(C(=O)N/N=C/c2sc(N3CCOCC3)nc2-c2ccccc2)cc1OC	i	-1.48	i	i	i	-41.2	.	.	.
CC(=O)c1cc2c(cc1NC(=O)CN1CCC(Cc3ccccc3)CC1)OCO2	i	0.491	i	i	i	-10.9	i	i	i
CCOC(=O)C1CCN(C(=O)NS(=O)(=O)c2ccc(C)cc2)CC1	i	1.76	i	i	i	-9.5	.	.	.
O=C(COc1ccccc1F)Nc1cc(S(=O)(=O)Nc2cccc(Cl)c2)ccc1O	.	.	.	.	i	.	.	.	.
CCOC(=O)Cn1c(-c2ccccc2)nc2ccccc2c1=O	i	.	i	i	i	-12.0	.	.	.
COc1ccc(CNC(=O)CCn2ccc3cc(S(=O)(=O)N4CCCC4)ccc32)cc1	i	.	i	i	i	-7.5	.	.	.
CCN(CC)c1ccc(/C=N/N2CCN(Cc3ccc(C)cc3)CC2)c(O)c1	i	0.936	i	i	i	-4.6	i	i	i
COc1ccccc1C/C(N)=N/OC(=O)COc1cccc(C)c1C	i	-1.18	i	i	i	-2.1	i	i	i
COc1ccc(CN2C(=O)C(Cc3ccccc3)Nc3ncnc(N4CCCCC4)c32)cc1 (stereo not drawn)	i	.	i	-13*	i	-8.7	54.5%*	i	27.0%*
